Test results taken from ChEMBL document CHEMBL4513216, “Probing the Open Global Health Chemical Diversity Library for Multistage-Active Starting Points for Next-Generation Antimalarials” (ACS Infect Dis, 2020).

experiment: Toxicity liver stage against HepG2, at 10uM; assay type: cell-based; parameters: test concentration 10 uM, cell line HepG2-A16-CD81EGFP; details: human, HepG2-A16-CD81EGFP cells; read-out: INHIBITION
Summary of the method: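 Uninfected HepG2-A16-CD81EGFP cells, 3 × 10^3 per well, 1536-well, plated on prespotted compound at 10 μM final, parasite-free screening media added to match infected plates; puromycin 10 μM positive, DMSO 0.5% negative; run in parallel with 48 h PbLuc assay at 37 °C, 5% CO2; viability by CellTiter-Glo luminescence, normalized to controls.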

Row | Compound | cytotoxicity at 10 µM
1 | COC(=O)CCCC(=O)N1CCC(CO)(CCc2ccccc2)CC1 | 1.34%
2 | Nc1nnc(SCc2cc(=O)n3c4c(sc3n2)CCCC4)s1 | 7.83%
3 | O=S1(=O)N(c2ccccc2)C[C@H](O)[C@]12CCNC2 | 0.827%
4 | CC(C)CNC(=O)CNc1c(NCc2ccncc2)c(=O)c1=O | -4.44%
5 | O=C(Cn1ccc2ccccc21)Nc1cc(N2CCOCC2)ncn1 | -14%
6 | COCCn1cnc(-c2nc(C(=O)N3CCOCC3)c3ccccn23)c1 | -10.3%
7 | COCC1CN(C(=O)Cc2cccs2)Cc2nnn(CC3CC3)c21 (centres undefined) | 5.98%
8 | Cc1nc(N2CCOCC2)nc2c1CCN(C(=O)C1CC1)CC2 | 2.23%
9 | O=C(c1ccc[nH]1)N1CCOCC2(CCN(C3CCOCC3)C2)C1 (centres undefined) | 10.7%
10 | NC(=O)C1CCN(C(=O)Cn2ccc3cc(Br)ccc32)CC1 | 11.1%
11 | Cc1nc(C(Cc2ccsc2)NC(=O)CN2CCOCC2)sc1C (centres undefined) | 2.7%
12 | Cc1cc(O)nc(C2CCN(C(=O)CO)CC2)n1 | 0.01%
13 | CS(=O)(=O)c1cc(Cl)cnc1C1CCCN(C(=O)C2CCOCC2)C1 (centres undefined) | 4.34%
14 | O=C(CN1CCCCCC1)N1CCc2nnc(C3CCCNC3)n2CC1 (centres undefined) | -5.56%
15 | Cc1nc(C2CCN(C(C)C)CC2)sc1Br | -3.02%
16 | O=C(Cc1ccc(O)cc1)N1CCCC(O)(CN2CCOCC2)CC1 (centres undefined) | -1.45%
17 | Cc1noc(C)c1-c1ccc(C2CCCN2CCC(N)=O)nc1 (centres undefined) | 1.94%
18 | Cc1cccc(CC2CCCN(C(=O)C3CCOCC3)C2)n1 (centres undefined) | 2.16%
19 | COCCC(=O)N1CCCC1c1csc(Nc2ccccn2)n1 (centres undefined) | -13.2%
20 | NC(=O)CN1CCC(c2cc(C(F)(F)F)n3ccnc3n2)CC1 | -2.28%
21 | Cc1noc(C)c1-c1cccc(CC2CCN(C(=O)CCC(=O)O)C2)n1 (centres undefined) | -8.44%
22 | Cc1ccc2nc(C3CCCN(Cc4ccccc4)C3)nc(O)c2c1 (centres undefined) | 6.67%

Row | Compound | cytotoxicity at 10 µM
23 | COc1ccccc1-c1nc(C(=O)N(C)C)n2ccncc12 | 12.6%
24 | Cc1cc(NC(=O)N2CCC[C@@H]2CO)nn1-c1ccccc1Cl | -1.29%
25 | CC(C)c1noc(CCC(=O)N(CC2CCOC2)C2CC2)n1 (centres undefined) | 8.01%
26 | CC(C)(C)c1n[nH]c(C2CN(CCNC3CCCCC3)CCO2)n1 (centres undefined) | 6.86%
27 | COc1ccc(OC)c(CNC2CCCN(c3cccnn3)C2)c1 (centres undefined) | -4.67%
28 | CC(Oc1cc(Cl)cc(Cl)c1)C(=O)NCCC(=O)N(C)C (centres undefined) | -6.51%
29 | CC(C)(C)Oc1ccc(CN)c(C(F)(F)F)c1 | 9.5%
30 | Cc1nccn1CCCC(=O)Nc1nc(C(C)C)nn1C | -1.37%
31 | O=C(COC1CCCC1)NCCc1nc(-c2ccccn2)cs1 | 6.94%
32 | CCOC(=O)CNC(=O)c1scnc1C | 5.35%
33 | COCCN(CCC#N)S(=O)(=O)c1ccc(F)cc1Cl | 2.13%
34 | CCN(CC)C(=O)CNC(=O)c1cnc(-c2ccccc2)nc1 | 12.7%
35 | Cc1cccc(C(=O)NC2CCN(c3cnn(C)c3)C2=O)c1C (centres undefined) | -1.2%
36 | CC(CNC(=O)c1cc(Cl)ccc1I)N1CCCC1 (centres undefined) | -5.28%
37 | Cc1nc(CN2CCN(C(=O)CCc3nc(C(C)(C)C)no3)CC2)cs1 | 3.64%
38 | Cc1ccc(CN(C)C(=O)Cn2nc(-c3ccc(F)cc3)oc2=O)cc1 | -20.6%
39 | Cc1ccc(CC(=O)N2CCCCC2Cn2cccn2)cn1 (centres undefined) | -130%
40 | Cc1ccc(OCCCC(=O)NC(C)c2ccc(S(N)(=O)=O)cc2)cc1 (centres undefined) | -2.69%
41 | O=C(c1ccccc1)C1CCN(Cc2cc3c(cc2O)CCC3)CC1 | 24.2%
42 | O=C(NC1CC1)NC(c1cc(F)ccc1F)C1CC1 (centres undefined) | -12.8%
43 | CCn1c(CN(C)C(=O)c2ccc(OC)nc2)nc2ccccc21 | -6.23%
44 | CCCOc1ccc(CNCCn2cccn2)cc1 | 9.66%

Row | Compound | cytotoxicity at 10 µM
45 | CC/C=C(/C)C(=O)N1CCN(C2=NCC(C)S2)CC1 (centres undefined) | -145%
46 | COc1ccc(C(=O)NCCCNc2ncccn2)c(OC)c1 | -7.4%
47 | CCCc1nnc(NCc2ccc(OC)c(C#N)c2)o1 | -0.808%
48 | CCOC(C(=O)N1CCn2c(C)nnc2C1)c1ccccc1 (centres undefined) | 4.93%
49 | CC(Cn1cccn1)NCCS(=O)(=O)c1ccc(Cl)cc1 (centres undefined) | -6.19%
50 | CCN(Cc1ccoc1)C(C(N)=O)c1ccc(C#N)cc1 (centres undefined) | -18.6%
51 | C1CCC(NCC2(N3CCOCC3)CCSC2)C1 (centres undefined) | -10.8%
52 | CN1CCN(S(=O)(=O)c2cccc(F)c2)c2cnccc21 | -2.95%
53 | CC(=O)Nc1cc(Br)cnc1OCC(F)(F)F | 5.69%
54 | COc1ccc2c(ccn2CC(=O)N2CCCC2c2cnn(C)c2)c1 (centres undefined) | 3.74%
55 | Cc1cc(F)c(S(=O)(=O)Nc2ccn(CCCC#N)n2)cc1F | 19.3%
56 | COc1ccc(N2CCCN(CC(=O)N3CCNC(=O)C3)CC2)cc1 | 6.06%
57 | Cc1ncc(CNCC2CCC(C(N)=O)CC2)n1-c1ccccc1 (centres undefined) | -12.9%
58 | O=C(Cc1cccs1)N1Cc2nc(CN3CCCC3)oc2C1 | -2.87%
59 | CC1c2ncc(Cn3cccn3)n2CCN1S(=O)(=O)C1CC1 (centres undefined) | -108%
60 | COCCN1CCN(c2cc(OC)ncn2)Cc2ccc(C)nc21 | -99.2%
61 | CN(Cc1cc(C(C)(C)C)n[nH]1)C(=O)c1c[nH]nc1-c1cccc(F)c1 | -3.39%
62 | CCCSCC(=O)N1CCCC(CO)(CCC)C1 (centres undefined) | 4.86%
63 | Cc1ccc(O)c(CN2CCCCC2CCN2CCOCC2)c1 (centres undefined) | 4.25%
64 | COC(=O)c1ccc(CNC(=O)CN2C[C@@H](NC(C)=O)[C@H](C(C)C)C2)o1 | -0.921%
65 | COCCCC1(C(=O)O)CCCN(C(=O)c2ccc(C(C)C)[nH]c2=O)C1 (centres undefined) | -52.9%
66 | Cc1ccc([C@@H]2CN(C(=O)CCc3cc(Cl)no3)C[C@H]2N(C)C)cc1 | 6.74%

Row | Compound | cytotoxicity at 10 µM
67 | CNc1ncc(CN(C)C(=O)c2ccc(C3CCCO3)s2)cn1 (centres undefined) | 10.2%
68 | Cc1nnsc1CN(C)C(=O)CCn1cnc2ccccc21 | 14.7%
69 | C=C(C)COc1cccc(C(=O)N(C)C(C)c2c(C)n[nH]c2C)c1 (centres undefined) | 2.8%
70 | CCc1cnc(N)nc1NCCn1cc(Cl)cn1 | 1.5%
71 | CC(=O)N[C@@H]1CN(C2CCN(c3cccc(Cl)c3)CC2)C[C@H]1C(C)C | 1.6%
72 | CC(C)c1cncnc1N1CC[C@H](N2CCOCC2)[C@H](CCCO)C1 | 5.86%
73 | CC(C)c1cc(CN2CCNCC2)no1 | -10.9%
74 | CCOCC(=O)N1C[C@@H](O)[C@H](N(C)Cc2ccc(OC)cc2)C1 | 0.307%
75 | O=c1oc(-c2ccc(F)cc2)nn1CN1CCN(CC2CC2)CC1 | 1.44%
76 | O=C(NCc1ccccc1Cn1cncn1)C1CCCCC1 | -2.06%
77 | CNS(=O)(=O)c1ccc(C(=O)N2CCCCC2c2ccc(C)cc2)o1 (centres undefined) | -9.8%
78 | CN(C)C(=O)CCCS(=O)(=O)Cc1cc(Cl)c2c(c1)OCO2 | -4.52%
79 | Cc1cnn(CC2CN(CC(=O)Nc3nncs3)CCO2)c1 (centres undefined) | -10%
80 | CC(C)(CNC(=O)CCCOc1cccc(F)c1)C(N)=O | -6.54%
81 | COc1ccc(COCC(=O)N2CCN(CC(C)(C)O)CC2)cc1 | -4.92%
82 | Cn1cc(C(=O)CC2CCCN2C(=O)c2cccc3ncccc23)cn1 (centres undefined) | 6.19%
83 | CCc1ccccc1C(=O)N1CCCC1CC(=O)c1cnn(C)c1 (centres undefined) | -1.22%
84 | Cc1nc(C)n(C2CCCN(C(=O)CCCNc3ncccn3)C2)n1 (centres undefined) | -4.26%
85 | Cn1cnnc1C1CCN(C(=O)Cc2ccc3c(c2)OCCO3)CC1 | -10.4%
86 | COc1cc(CNCc2c(C)nn(C)c2N(C)C)ccc1C | -9.16%
87 | CCc1sc(-c2nnc(CNCCn3cc(C)cn3)o2)cc1C | -8.75%
88 | Fc1cccc(F)c1Cn1c(C2CCCNC2)cc2cccnc21 (centres undefined) | 2%

Row | Compound | cytotoxicity at 10 µM
89 | CS(=O)(=O)N1C[C@H](C(=O)Nc2cccnc2)C[C@H]2OCC[C@H]21 | 11.3%
90 | O=C(Cc1ccsc1)N1C[C@@H]2COC[C@]2(COCc2cccnc2)C1 | 2.98%
91 | Cc1ccc(CN2CCCC3(COCCN(Cc4c[nH]nn4)C3)C2)o1 (centres undefined) | -5.47%
92 | O=C(Cc1ccsc1)N1C[C@@H]2OCCN(CC3CCCO3)[C@@H]2C1 (some centres undefined) | -4.42%
93 | CCOCC1CN(Cc2ccc(OC)cc2)Cc2nn(C)cc21 (centres undefined) | 3.65%
94 | O=C([C@@H]1CCO[C@@H]2CCN(Cc3ccc(F)cc3)C[C@H]21)N1CCCCO1 | 11.9%
95 | CN(C)C(=O)N1CCC2(CC1)CN(Cc1ccccn1)C(=O)CO2 | 2.99%
96 | c1ccc(CN2Cc3[nH]nc(COCC4CC4)c3C2)nc1 | -1.83%
97 | CCCS(=O)(=O)N1Cc2nccn2CC(CN2CCCC2)C1 (centres undefined) | -131%
98 | CCC1=N[C@@]2(CC[C@@H]3CN(Cc4cccc(Cl)c4)C[C@@H]32)C(=O)N1C | -102%
99 | Fc1ccccc1CN1CCCC2(CCN(c3ncccn3)CC2)C1 | -132%
100 | O=C(CC1CC1)N1CCC2(CC1)CN(c1cccnc1)C(=O)CO2 | -90.8%
101 | CS(=O)(=O)N[C@@H]1CCN(Cc2nccs2)[C@H]1Cc1ccncc1 | -2.48%
102 | CC(C)CN1CCC2(C=C(C(=O)N(C)C)c3ccccc32)CC1 | -97.4%
103 | Cc1ccc(C(=O)N2C[C@@H]3CCCO[C@@H]3[C@H](N3CCCC3)C2)cn1 | -3.8%
104 | c1cncc(CN2CCc3ncnc(C4CCOC4)c3CC2)c1 (centres undefined) | 5.02%
105 | CN(Cc1ccco1)[C@@H]1CN(Cc2cccnc2)C[C@@H]2CCCO[C@@H]21 | 8.49%
106 | Cc1occc1C(=O)N1C[C@H]2CCCC(OCc3cccnc3)[C@H]2C1 (some centres undefined) | 2.72%
107 | Cn1cc(CN2C[C@@H]3COC[C@]3(CNC(=O)c3ccccc3)C2)cn1 | -4.02%
108 | O=C(NC[C@H]1CCCO1)c1ccc(S(=O)(=O)N2C[C@H]3C[C@@H]2CN3)cc1 | 2.5%
109 | CN(C)S(=O)(=O)N1C[C@H]2CC[C@@H](C1)N(C/C=C/c1ccc(F)cc1)C2 | -1.23%
